# Several values for one entry are separate records, joined by “and”; a condition that tells them apart may be missing. Identical values can stand only once.
# Experiments:
# [1] = Substitution kinetics of chlorides by thiourea; format: physicochemical; conditions: Nu = Tu, 35 °C; for k2^1st × 10^1: first step; for k2^1st × 10^1 / k2^2nd × 10^2: pH 7.2; for k–1^2nd × 10^5: second step back reaction; for k2^2nd × 10^2: second step
# Outline: (§1)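 Chloride substitution was followed by UV-vis under pseudo-first-order conditions: complex 50 μM with the nucleophile in ≥20-fold excess, in 5 mM Tris–HCl/50 mM NaCl, pH 7.2. Complex stocks were 5 mM in 5% DMF. Runs spanned 25–55 °C at 10 °C intervals, and the Tu trace was taken at 524 nm. Rate constants came from kobs vs [nucleophile] plots, with activation parameters from temperature dependence.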
# [2] = Substitution kinetics of chlorides by L-methionine; format: physicochemical; conditions: Nu = L-Met, 35 °C, pH 7.2; for k2^1st × 10^1: first step; for k1^2nd × 10^4: second step (ring closure)
# Outline: as §1
# [3] = tested on: guanosine-5′-monophosphate, 5′-GMP; assay: Substitution kinetics of chlorides by guanosine-5′-monophosphate; format: physicochemical; conditions: Nu = 5′-GMP, 35 °C; for k2^1st × 10^1: first step; for k2^1st × 10^1 / k2^2nd × 10^2: pH 7.2; for k–1^2nd × 10^5: second step back reaction; for k2^2nd × 10^2: second step
# Outline: as §1
# [4] = tested on: CT-DNA; assay: CT-DNA UV-vis absorption titration; format: binding, calf; conditions: Van't Hoff equation ΔG = −RT lnKb
# Outline: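 UV-vis titration of test complex (14 μM) with CT-DNA (0–90 μM) in 5 mM Tris–HCl/50 mM NaCl, pH 7.2. Complex came from a 5 mM DMSO stock diluted in buffer, and samples were equilibrated about 14 h at 37 °C. The binding constant came from absorbance changes, and ΔG from it.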
# [5] = tested on: EtBr + CT-DNA adduct; assay: Fluorescence EtBr exchange titration on CT-DNA; format: binding, calf; conditions: for n (number of binding sites) / KF × 10^–4 (Scatchard binding constant) / Kapp × 10^–6 (apparent binding constant) / Ksv × 10^–4 (Stern–Volmer quenching constant) / kq × 10^–12 (bimolecular quenching rate constant): EtBr exchange; for n (number of binding sites): Scatchard; for KF × 10^–4 (Scatchard binding constant) / Kapp × 10^–6 (apparent binding constant) / Ksv × 10^–4 (Stern–Volmer quenching constant) / kq × 10^–12 (bimolecular quenching rate constant) / Decrease in initial EtBr+CT-DNA fluorescence: pH 7.2; for Decrease in initial EtBr+CT-DNA fluorescence: λem = 596 nm, λex = 510 nm
# Outline: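 Competitive EtBr displacement used EtBr 20.0 μM and CT-DNA 20.0 μM with test complex added at 0–150 μM, in 5 mM Tris/50 mM NaCl, pH 7.2. Samples were equilibrated about 14 h at 37 °C. Emission was 596 nm (excitation 510 nm), with inner-filter check. Data were analysed as Stern–Volmer Io/I vs [Q] and Scatchard log[(Io–I)/I] vs log[Q].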
# [6] = molecular target: BSA (Bos taurus, UniProt P02769); assay: BSA fluorescence quenching titration; format: binding, bovine; conditions: for Ksv × 10^–5: BSA 1.08 μM; for Ksv × 10^–5 / Decrease in initial BSA fluorescence: λem = 348 nm; for kq × 10^–13: BSA quenching; for KF × 10^–5 / n (number of binding sites): BSA, Scatchard; for Decrease in initial BSA fluorescence: pH 7.2
# Chain of BSA (P02769 25-607): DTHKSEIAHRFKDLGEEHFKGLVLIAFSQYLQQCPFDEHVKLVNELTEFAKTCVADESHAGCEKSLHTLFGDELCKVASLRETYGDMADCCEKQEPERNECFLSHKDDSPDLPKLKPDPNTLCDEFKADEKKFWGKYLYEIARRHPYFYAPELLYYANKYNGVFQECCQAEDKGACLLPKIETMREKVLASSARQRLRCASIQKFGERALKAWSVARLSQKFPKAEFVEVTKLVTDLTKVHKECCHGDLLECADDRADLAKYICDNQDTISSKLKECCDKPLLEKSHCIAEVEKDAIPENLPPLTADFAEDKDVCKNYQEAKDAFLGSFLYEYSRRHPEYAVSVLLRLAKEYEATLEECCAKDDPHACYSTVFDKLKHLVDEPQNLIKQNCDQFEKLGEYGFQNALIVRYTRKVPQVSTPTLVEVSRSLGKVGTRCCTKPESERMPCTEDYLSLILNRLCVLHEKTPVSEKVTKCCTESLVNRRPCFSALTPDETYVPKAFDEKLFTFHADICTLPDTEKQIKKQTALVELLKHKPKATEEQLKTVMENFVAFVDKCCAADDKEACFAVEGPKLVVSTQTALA
# Outline: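 Complex stocks were 5 mM in DMSO, diluted in buffer, and samples were incubated about 14 h at 37 °C before reading. Emission was read at 348 nm and checked for inner-filter effects by UV-vis. Data were fitted by Stern–Volmer and Scatchard analysis.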
# [7] = tested on: supercoiled pcDNA; assay: Photoinduced pcDNA cleavage; format: biochemical; conditions: 250 μM complex + 0.1 μM pcDNA
# [8] = tested on: human breast adenocarcinoma, MCF-7 cell line; assay: MTT cytotoxicity assay, MCF-7; format: cell-based; conditions: for SI (IC50 of Vero cell line/IC50 of MCF-7 cell line): Vero vs MCF-7; for IC50: read-out: IC50 breast cancer MCF-7, MTT, 24 h incubation, n = 3
# Outline: (§2)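 MTT viability assay. Vero cells were grown in MEM and MCF-7 cells in DMEM, both with 10% FBS and penicillin/streptomycin, at 37 °C and 5% CO2. Cells were exposed 24 h to test complex at 2, 4, 8, 16, 32 and 64 (DMSO stock). Viability was expressed relative to untreated control and IC50 computed. Values are mean ± SD of three independent experiments. SI = IC50 Vero / IC50 MCF-7.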
# [9] = tested on: normal Vero cell line; assay: MTT cytotoxicity assay, Vero; format: cell-based; conditions: read-out: IC50 normal Vero, 24 h incubation, n = 3
# Outline: as §2
# [10] = tested on: zebrafish embryos; assay: Zebrafish embryo acute toxicology; format: in vivo, Danio rerio; conditions: for drop of survival rate when the concentration increased from 15 to 90 μM / morphological changes in zebrafish embryos / LC50: 96 hpf; for morphological changes in zebrafish embryos: even at 90 M (printed); for LC50: zebrafish embryos
# [11] = tested on: zebrafish embryos; conditions: cited from earlier work
Compound,k2^1st × 10^1 [1],k–1^2nd × 10^5 [1],k2^2nd × 10^2 [1],k2^1st × 10^1 [2],k1^2nd × 10^4 [2],k2^1st × 10^1 [3],k–1^2nd × 10^5 [3],k2^2nd × 10^2 [3],ΔG of binding with CT-DNA [4],n (number of binding sites) [5],KF × 10^–4 (Scatchard binding constant) [5],Kapp × 10^–6 (apparent binding constant) [5],Ksv × 10^–4 (Stern–Volmer quenching constant) [5],kq × 10^–12 (bimolecular quenching rate constant) [5],Decrease in initial EtBr+CT-DNA fluorescence [5],experimental ΔG of binding with BSA [6],Ksv × 10^–5 [6],SI (IC50 of Vero cell line/IC50 of MCF-7 cell line) [8],morphological changes in zebrafish embryos [10],LC50 [10],other results
"[Cl-].[Cl-].[Pt+2].[Ru+2].c1ccc(-c2nccnc2-c2ccccn2)nc1.c1cnc2c(c1)ccc1cccnc12.c1cnc2c(c1)ccc1cccnc12 [C1, [(1,10-phenanthroline)2Ru(II)(μ-2,3-bis(2-pyridyl)pyrazine)Pt(II)dichloride]^2+]",1.45 ± 0.15 M^–1 s^–1,1.04 ± 0.04 s^–1,2.73 ± 0.10 M^–1 s^–1,0.75 ± 0.11 M^–1 s^–1,0.37 ± 0.08 ^a s^–1,0.34 ± 0.09 M^–1 s^–1,0.20 ± 0.02 s^–1,0.75 ± 0.04 M^–1 s^–1,−30 ± 3 kJ mol^–1,0.99 ± 0.04,1.00 ± 0.05 M^–1,3.33 ± 0.11 M^–1,1.59 ± 0.07 M^–1,0.69 ± 0.19 M^–1 s^–1,up to 19%,−31.02 kJ mol^–1,1.84 ± 0.08 M^–1,2.12,did not induce any significant morphological changes,65.2 ± 1 µM,kq × 10^–13 [6]: 1.84 ± 0.16 M^–1 s^–1; KF × 10^–5 [6]: 0.47 ± 0.06 M^–1; n (number of binding sites) [6]: 0.84 ± 0.03; Decrease in initial BSA fluorescence [6]: up to 20%; % of NC (pcDNA cleavage) [7]: ~24%; IC50 [8]: 9.1 ± 1.5 µM; IC50 [9]: 19.3 ± 2.1 µM; drop of survival rate when the concentration increased from 15 to 90 μM [10]: 50%
"[Cl-].[Cl-].[Pt+2].[Ru+2].c1ccc(-c2nc3ccccc3nc2-c2ccccn2)nc1.c1cnc2c(c1)ccc1cccnc12.c1cnc2c(c1)ccc1cccnc12 [C2, [(1,10-phenanthroline)2Ru(II)(μ-2,3-bis(2-pyridyl)quinoxaline)Pt(II)dichloride]^2+]",4.26 ± 0.21 M^–1 s^–1,4.35 ± 0.09 s^–1,8.65 ± 0.15 M^–1 s^–1,1.75 ± 0.18 M^–1 s^–1,1.02 ± 0.15 ^a s^–1,0.96 ± 0.13 M^–1 s^–1,0.84 ± 0.04 s^–1,1.48 ± 0.08 M^–1 s^–1,−35 ± 2 kJ mol^–1,0.99 ± 0.05,1.98 ± 0.11 M^–1,6.25 ± 0.17 M^–1,2.83 ± 0.13 M^–1,1.23 ± 0.24 M^–1 s^–1,≤ 23%,−31.55 kJ mol^–1,2.26 ± 0.15 M^–1,4.38,did not induce any significant morphological changes,96.3 ± 1.4 µM,kq × 10^–13 [6]: 2.26 ± 0.24 M^–1 s^–1; KF × 10^–5 [6]: 1.16 ± 0.10 M^–1; n (number of binding sites) [6]: 1.00 ± 0.05; Decrease in initial BSA fluorescence [6]: ≤ 17%; % of NC (pcDNA cleavage) [7]: ~18%; IC50 [8]: 4 ± 1.1 µM; IC50 [9]: 17.5 ± 1.9 µM
"[Cl-].[Cl-].[Pt+2].[Ru+2].c1ccc(-c2nc3cc4ccccc4cc3nc2-c2ccccn2)nc1.c1cnc2c(c1)ccc1cccnc12.c1cnc2c(c1)ccc1cccnc12 [C3, [(1,10-phenanthroline)2Ru(II)(μ-2,3-bis(2-pyridyl)benzo[g]quinoxaline)Pt(II)dichloride]^2+]",7.57 ± 0.29 M^–1 s^–1,10.99 ± 0.13 s^–1,14.53 ± 0.22 M^–1 s^–1,3.10 ± 0.26 M^–1 s^–1,2.08 ± 0.33 ^a s^–1,1.39 ± 0.15 M^–1 s^–1,2.22 ± 0.04 s^–1,2.20 ± 0.10 M^–1 s^–1,−36 ± 3 kJ mol^–1,1.00 ± 0.07,3.96 ± 0.17 M^–1,8.00 ± 0.23 M^–1,3.92 ± 0.19 M^–1,1.70 ± 0.31 M^–1 s^–1,≤ 37%,−31.97 kJ mol^–1,2.65 ± 0.22 M^–1,5.55 and 5.23,did not induce any significant morphological changes,149 µM,"kq × 10^–13 [6]: 2.65 ± 0.33 M^–1 s^–1; KF × 10^–5 [6]: 6.64 ± 0.17 M^–1; n (number of binding sites) [6]: 1.01 ± 0.07; Decrease in initial BSA fluorescence [6]: ≤ 10%; % of NC (pcDNA cleavage) [7]: 17%; IC50 [8]: 3.1 ± 0.8 µM; IC50 [9]: 16.2 ± 1.7 µM; % of survival rate ([10]; 15 μM, 96 h): 86.7%; embryos abnormal, difficulty growing into juvenile zebrafish ([10]; 45 μM or higher concentration): about 25%; % of survival rate ([10]; 90 μM, 96 h): 56.7%; drop of survival rate when the concentration increased from 15 to 90 μM [10]: 30%"
"cis-[Pt(NH3)2Cl2] [cisplatin, reference compound]",,,,,,,,,,,,,,,,,,4.02,did not induce any significant morphological changes,181 µM,"% of survival rate ([10]; 15 μM, 96 h): over 90%; % of hatching rate ([10]; 90 μM, 96 h): about 6.7%; % of survival rate ([10]; 90 μM, 96 h): 60%; lethality in zebrafish ([11]; 400 μM): lethal outcome; toxicity in developing zebrafish embryos ([11]; under 15 μM, delayed hatching up to 120 hpf): nontoxic"
